RAM inhibit = blocks the yeast RAM network; S. cerevisiae dse1pr::URA3 reporter, 5-FOA growth OD615, 2 d; analog-sensitive cbk1-as2 kinase mutant strain; inhibition, % at 50 µM; actives 1.8% (n = 190,000);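 active means inhibition above a set limit, 3 SD over mean compound inhibition, cut at about 8.4% in these data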;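 further: 0% = DMSO-only wells with no growth and 100% = 10 µM 1-NA-PP1 full growth; inhibition rescues growth on 5-FOA so higher OD means more RAM inhibition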
Yeast lifespan up = extends the lifespan of yeast; S. cerevisiae growth with nicotinamide, OD615; deaD strain in restrictive glucose medium; inhibition of the nicotinamide effect, % at 10 µM; actives 0.68% (n = 130,000); AID 775;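 active means inhibition above a set limit, placed 3 SD over the median of all compounds, cut at about 26% in these data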;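 further: 0% = nicotinamide-treated wells and 100% = cells grown without nicotinamide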
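assay system = DeaD-strain S. cerevisiae | measured by = absorbance at 615 nm | probe or stimulus = nicotinamide 1.5 mM | buffer or medium = CSMM-D glucose medium, restrictive | times = 48 h at 30 °C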
sdo1 growth = compounds rescuing growth of sdo1-depleted yeast, bone marrow failure model | S. cerevisiae sdo1-depleted JHY4D growth rescue, OD600 30 h; stronger effect = higher value; pdr5 snq2 efflux-pump mutant strain | z-score at 10 µM | actives 0.21% (n = 140,000) | AID 817;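 active means z-score above 3 at both the 24 hr and the 30 hr optical density reads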;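 further: z-score against mean and SD of all compound wells on the same plate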
Yeast growth inh = yeast BB579 growth reduction in restrictive medium; inhibition, % at 10 µM; S. cerevisiae BB579 growth, OD615, 48 h; actives 0.51% (n = 140,000);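 active means inhibition above a set limit, 3 SD over the mean compound inhibition, cut at about 44% in these data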
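System: DeaD yeast strain BB579; buffer or medium: CSMM-D dextrose restrictive medium; technique: OD at 615 nm; schedule: 4 h cell preincubation, 48 h compound exposure, 30 °C humidified; doses: single 10 µM dose; controls: amphotericin B 10 µg/mL, positive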
An asterisk follows results filed as active; . = no result given. Rows were chosen to be rich in hits. Some 2.7% of all compounds tested hit in one or more screens of this group.

SMILES	RAM inhibit	Yeast lifespan up	sdo1 growth	Yeast growth inh
CC(=O)Nc1ccc(NC(=O)c2c(C)nn(-c3ccccc3)c2Cl)cc1C	-0.8	.	.	.
CC(=O)Nc1ccc(S(=O)(=O)Nc2cccc(-c3cn4cccnc4n3)c2)cc1	2.2	.	.	.
CC1(C)CC2CC(C)(CN2C(=S)Nc2ccccc2)C1 (stereo not drawn)	1.2	.	.	.
CC(C)CC(NS(=O)(=O)c1ccccc1)C(=O)O (stereo not drawn)	0.7	-6.5	0.26	-28.2
O=C1SC(SC(=Nc2ccccc2)Nc2ccccc2)C(=O)N1c1ccccc1 (stereo not drawn)	1.6	33.7*	-1.16	-8.7
Cc1ccc(C(=O)c2no[n+]([O-])c2C(=O)c2ccc(C)cc2)cc1	0.0	27.2*	-1.38	19.0
Cc1cc(C(C#N)c2ccccc2F)n2ncnc2n1 (stereo not drawn)	1.3	.	.	.
COc1ccc(-c2oc(/N=C/N3CCOCC3)c(C#N)c2-c2ccc(OC)cc2)cc1	9.1*	-17.5	0.3	-32.1
Cc1cc(O)ccc1C1(c2ccc(O)cc2C)OC(=O)c2ccccc21	2.1	.	-0.92	-13.7
CN(c1ccc(O)cc1)c1nc(-c2ccccc2)cs1	-0.1	-12.0	-1.22	81.5*
Cc1ccc(NC(=O)CCCc2nc3ccccc3s2)c(O)c1	0.0	.	.	.
CCOC(=O)Cn1c(=NC(=O)c2nc3ccccc3s2)sc2cc(S(N)(=O)=O)ccc21	10.3*	6.2	-0.3	-39.6
CCOc1ccc(N(CC(=O)NCCc2ccc(Cl)cc2)S(=O)(=O)c2c(C)[nH]c(=O)[nH]c2=O)cc1	4.3	.	.	.
CC(=O)Oc1oc(-c2ccccc2)nc1C=Nc1ccccc1	-0.5	46.0*	-0.71	-15.9
Clc1ccccc1CN(Cc1ccccc1)C(c1cccs1)c1nnnn1C1CCCC1 (stereo not drawn)	5.6	-18.0	-0.04	-13.5
O=C(Nc1nccs1)c1ccc(-c2ccc(Cl)cc2Cl)o1	9.5*	0.1	-1.08	-43.5
COc1ccc(C(CC(=O)NCc2ccccc2)Sc2n[nH]c(-c3ccccc3)n2)cc1 (stereo not drawn)	4.0	8.6	0.18	-39.8
CCc1ccc(NC(=O)C(NS(=O)(=O)c2cccc3nsnc23)c2ccccc2)cc1 (stereo not drawn)	9.1*	2.5	-1.55	-22.8
O=c1[nH]c(Nc2ccccc2)cc2ccccc12	-0.3	-19.3	-0.9	47.5*
O=C(C(=O)N1CCCC1CO)N1CCCC1CO (stereo not drawn)	1.2	.	.	.
CC(C)c1ccc(NC(=S)NCCc2c[nH]c3ccccc23)cc1	5.3	-5.3	-2.32	54.9*
CN(C)C(=O)CSc1nnc(Cc2ccccc2)n1CC1CCCO1 (stereo not drawn)	0.7	.	.	.
CCOC(=O)c1cc(-c2ccc(Cl)cc2)nc2c1c(=O)[nH]c(=O)n2CCOC	3.1	.	.	.
CSc1nnc(Cn2c(=O)sc3ccccc32)n1CCc1ccccc1	8.9*	0.5	-0.76	-27.5
CC(=O)N1CCC(=NNc2ncc(C(F)(F)F)cc2Cl)CC1	0.7	.	.	.
SMILES	RAM inhibit	Yeast lifespan up	sdo1 growth	Yeast growth inh
CC1CC(C)CN(C(=O)Cn2c(=O)n(CCCCC(=O)NCc3ccco3)c(=O)c3ccccc32)C1 (stereo not drawn)	10.8*	-2.0	0.3	-33.3
CCC(C)n1c(SCC(=O)Nc2ccccc2C(F)(F)F)nc2ccsc2c1=O (stereo not drawn)	4.2	-3.2	-0.31	-17.4
COc1ccc(/C=C/C=C2\N=C(SC)SC2=O)cc1	10.8*	4.6	-0.96	-47.2
CCOC(=O)c1c(NC(=S)Nc2ccc(F)cc2)sc2c1CCC2	5.4	-2.1	-1.11	-45.4
CC(C)[C@H](NS(=O)(=O)c1ccc2c(c1)OCCO2)C(=O)OCC(=O)Nc1cc(Cl)ccc1Cl	7.1	-2.5	-0.45	-15.6
COc1cc(OC)c(OC)cc1/C=C/C(=O)c1ccc(NS(=O)(=O)c2ccc(C)cc2)cc1	9.9*	4.5	-0.1	-42.7
CS(=O)(=O)N1CCCC(C(=O)NC2CCCCCCC2)C1 (stereo not drawn)	-0.1	-12.8	0.66	-79.9
CC(C)(C)OC(=O)C(Cc1ccc(OC(C)(C)C)cc1)NC(=O)CNC(=O)OCc1ccccc1 (stereo not drawn)	5.5	0.8	0.02	-41.8
O=C(NCCc1c[nH]c2ccccc12)C(=O)NCC1OCCCN1S(=O)(=O)c1cccs1 (stereo not drawn)	-0.7	.	.	.
CC(/C=N/NC(=O)c1nn(C)c(C)c1Br)=C\c1ccccc1	-0.2	-3.3	-0.27	-33.8
Cc1ccc(-n2c(SCC(=O)Nc3cccc(S(=O)(=O)NC4=NCCCCC4)c3)nc3ccccc3c2=O)cc1	9.8*	-2.4	-0.78	-19.4
CCCCN=C(NNc1ccc(Br)cc1)C(=O)OCC	-1.0	-13.4	-1.79	97.0*
CN(C)C(CNC(=O)CNC(=O)c1ccc(Br)cc1)c1ccccc1 (stereo not drawn)	0.6	.	.	.
O=C(OCn1ncc(Cl)c(Cl)c1=O)c1ccccc1Cl	-0.8	-15.7	-1.47	66.4*
